# This is a sample that favours compounds with a hit; in the whole collection about 3.8% have one here.
# KCNQ1 act: human KCNQ1 channel potentiation or activation. 310,000 tested, 0.35% active. CHO-K1 KCNQ1, thallium flux FluxOR fluorescence; hits give high values. AID 2648. P51787. B-score at 10 µM;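 active = fluorescence ratio B-score, a plate-corrected score, at least three library SD, with initial intensity B-score within 5 SD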
# Target sequence (P51787 whole entry, looked up): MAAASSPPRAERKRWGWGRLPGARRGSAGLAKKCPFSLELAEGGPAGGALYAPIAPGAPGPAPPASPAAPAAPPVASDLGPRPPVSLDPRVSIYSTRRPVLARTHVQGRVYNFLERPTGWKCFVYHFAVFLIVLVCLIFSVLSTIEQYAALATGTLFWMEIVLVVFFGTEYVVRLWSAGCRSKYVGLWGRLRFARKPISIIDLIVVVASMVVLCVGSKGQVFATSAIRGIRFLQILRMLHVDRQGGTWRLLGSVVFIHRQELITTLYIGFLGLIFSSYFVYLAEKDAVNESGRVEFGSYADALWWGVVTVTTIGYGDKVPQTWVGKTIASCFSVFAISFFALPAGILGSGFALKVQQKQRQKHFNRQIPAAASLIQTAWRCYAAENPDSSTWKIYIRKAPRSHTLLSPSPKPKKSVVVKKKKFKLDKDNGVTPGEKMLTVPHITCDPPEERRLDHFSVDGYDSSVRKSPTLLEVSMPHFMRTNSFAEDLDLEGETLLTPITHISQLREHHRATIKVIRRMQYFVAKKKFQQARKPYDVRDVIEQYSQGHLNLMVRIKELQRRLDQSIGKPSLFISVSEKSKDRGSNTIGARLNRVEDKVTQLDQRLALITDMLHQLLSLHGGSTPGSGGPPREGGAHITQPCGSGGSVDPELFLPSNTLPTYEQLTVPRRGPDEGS
#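 Test system: CHO-K1 cells stably expressing KCNQ1 / Medium: assay buffer / Also added: depolarizing K+/Tl+ stimulus, K2SO4 and Tl2SO4 each 12.5 mM in 5x stock / Incubation: 90 min dye loading and 20 min compound exposure, both at room temperature / Signal: thallium influx via FluxOR fluorescence, kinetic imaging / Evaluation: B score of baseline-normalized fluorescence ratio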
# hERG protect: hERG (human) protection from proarrhythmic block | 310,000 tested, 0.51% active | AID 1511 | activation (rescue from dofetilide block), less the hit threshold, % at 10 µM | Q12809 | CHO-hERG, FluxOR thallium flux, dofetilide IC70 present;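 active = activation above the mean of controls blocked by dofetilide plus 5 SD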;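 also: thallium influx through hERG after potassium depolarization seen as dye fluorescence rise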
# KCNQ1 inh: inhibitors of human KCNQ1 potassium channel; B-score at 10 µM; 310,000 tested, 1.3% active; AID 2642; CHO-K1 KCNQ1, FluxOR thallium flux fluorescence; hits give high values; P51787;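 active = compounds whose thallium flux B-score, printed positive for inhibition, exceeds three library SD while starting fluorescence stays within three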;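 also: channel opened by potassium depolarization with thallium stimulus after 20 min compound exposure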
# KCNK9 block: blocks the human KCNK9 two-pore domain potassium channel; AID 488922; HEK293 KCNK9, FluxOR thallium flux fluorescence; hits give low values; B-score at 10 µM; Q9NPC2; 310,000 tested, 1.2% active;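 active = ratio B-score over 3 SD below the library mean, with starting fluorescence within 5 SD of its mean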;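 also: negative B-score means less thallium flux so channel inhibition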
# KCNK3 block: human KCNK3 channel inhibition, primary screen | CHO-KCNK3 thallium flux, FluxOR fluorescence; hits give low values | B-score at 10 µM | 340,000 tested, 0.84% active | AID 602410;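 active = B-score under library mean minus 4 SD, starting fluorescence ratio at most library mean plus 5 SD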;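 also: more negative B-score means stronger inhibition of thallium flux through KCNK3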
# Kir21 block: Kir2.1 (mouse) channel inhibition | 310,000 tested, 0.85% active | HEK293-Kir2.1, FluxOR thallium flux fluorescence; hits give low values | B-score at 10 µM | AID 1672 | P35561;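 active = fluorescence ratio B-score at or below minus 3 SD of library scores, with starting-brightness B-score within 2 SD, cut at about -4.2 in these data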;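 also: channel flux triggered by added potassium and thallium sulfate stimulus; B-score of peak minus minimum fluorescence over baseline after thallium stimulus; more negative B-score means stronger Kir2.1 block with less thallium influx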
# * hit, by the source's call; i = inactive; nt = no result shown.
SMILES,KCNQ1 act,hERG protect,KCNQ1 inh,KCNK9 block,KCNK3 block,Kir21 block
C=CC[C@@H](CC(=O)NCCO)C(=O)NCCOC(=O)[C@@H](CC=C)Cc1ccc(F)cc1,nt,nt,nt,nt,i,nt
COc1cc(/C=C2\SC(=Nc3ccccc3)N(CCc3c[nH]c4ccccc34)C2=O)ccc1OC(C)C(=O)O (configuration not stated),i,-11,i,i,i,-0.32
O=C(O)CCNC(=O)c1ccc(Br)o1,i,4,i,i,i,0.29
Cc1ccc(O)c(CNc2ccccn2)c1,i,-2,i,i,i,0.08
Cc1cccc(NC(=O)CN2C(=O)S/C(=C\c3ccc(-c4cccc(C(=O)O)c4C)o3)C2=O)c1,i,21*,i,i,i,-0.5
O=C(Cc1n[nH]c(=O)c2ccccc12)Nc1cc(C(F)(F)F)ccc1-n1cncn1,nt,nt,nt,nt,i,nt
Cc1nc(CSc2nsc(/C=C/N(C)C)c2C#N)cs1,i,-9,i,i,i,-0.63
N#CC(c1ccc(Cl)cc1)c1ccc2c(C(F)(F)F)cc(C(F)(F)F)nc2n1 (configuration not stated),60*,-4,i,i,i,-2.1
CCCN1C=CC(=CC=C(C#N)C#N)C=C1,i,-14,8*,i,i,-5.8
COCCNC(=O)CN(C(=O)c1ccc(N2CCCC2)nc1)c1ccc(F)c(Cl)c1,i,-7,i,i,i,-0.24
CCOC(=O)c1c(C)[nH]c(C)c1S(=O)(=O)N(C)CC(=O)Nc1ccccc1,i,-9,i,i,i,0.32
Cc1ccc(C(C(=O)NC2CCCC2)N(CCCO)C(=O)Cn2nnc(-c3ccc(C)o3)n2)cc1 (configuration not stated),i,-6,i,i,i,-2.1
CCn1c(CSCc2ccc(C)cc2)nnc1SCC(=O)NCc1ccccc1,i,-20,i,i,i,-6*
COC(=O)c1cc(NC(=O)C2(S(=O)(=O)c3ccc(Cl)cc3)CC2)cc(C(=O)OC)c1,i,-9,i,i,i,0.97
Cc1cccc([C@@H]2[C@@H]3C(=O)N(Cc4ccccc4)C(=O)[C@@H]3[C@]3(C)C(=O)N(c4ccc(C(F)(F)F)cc4)C(=O)N23)c1,i,-8,i,i,i,-1.2
COc1ccc2cc(C(=O)N3CCCC(Nc4ccc(F)cc4)C3)n(C)c2c1 (configuration not stated),i,-9,i,i,i,-4.9*
CC(C)(C)c1nnc(NC(=O)c2cc(-c3ccccc3)nc3ccccc23)s1,i,-17,6*,i,i,0.44
CCCN(CCC)C(=O)CCS(=O)(=O)c1cccc2nsnc12,i,-2,i,i,i,-4.5*
Nc1cc2c(cc1[N+](=O)[O-])OCCO2,i,-6,i,i,i,1.4
O=C(CCSCc1ccccc1F)NCc1cccs1,i,-2,i,i,i,0.3
CCn1c(SCc2ccc(Cl)cc2)nnc1-c1ccccc1,i,-10,i,i,i,-5.3*
C=CCN(CC=C)C(=S)NC(=O)c1ccc(-c2ccccc2)cc1,15*,0,i,i,i,0.8
COc1ccc(CCCN2CCC(CN3CCNC(=O)C3=O)CC2)cc1OC,nt,nt,nt,nt,i,nt
Cc1nnc(SCc2ccccc2F)n1NCc1cccs1,i,-12,i,i,i,-4.2*
CCn1c(CNc2cccc(Cl)c2)nnc1SCC(=O)OC1CCCCC1,i,-15,i,i,i,-5.1*
Clc1ccc(CSc2nnc(-c3cccnc3)n2Cc2ccco2)c(Cl)c1,i,-18,i,i,i,-4.3*
CCCCN1CC(=O)N2[C@H](c3ccc(Cl)cc3)[C@@H]3C(=O)N(CC)C(=O)[C@@H]3[C@]2(C)C1=O,i,-8,i,i,i,-0.68
O=C(Nc1nc(=O)c2ccccc2s1)c1ccc(F)cc1,23*,-3,i,i,i,0.82
COCCNC(=O)c1cc(-c2ccccc2)n(Cc2cc(C)no2)n1,nt,nt,nt,nt,i,nt
CCC(=O)N1CCN(c2ccc(NC(=O)COc3ccccc3[N+](=O)[O-])cc2)CC1,i,-17,i,i,i,0.5
